Source: ChEMBL document CHEMBL3992534, “Design, Synthesis, and Biological Evaluation of Novel, Non-Brain-Penetrant, Hybrid Cannabinoid CB1R Inverse Agonist/Inducible Nitric Oxide Synthase (iNOS) Inhibitors for the Treatment of Liver Fibrosis” (J Med Chem, 2017)

Tests used:
Cannabinoid receptor 2 = Cannabinoid receptor 2 (Mus musculus, UniProt P47936); experiment: Displacement of [3H]CP55940 from mouse CB2R expressed in CHOK1 cell membranes
Procedure, shortened: (§1)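 Displacement binding isotherms with [3H]-CP55940 as labeled ligand on plasma membranes from CHO-K1 cells expressing CB1R or CB2R. Ki was calculated by the Cheng-Prusoff equation. Values are mean ± SEM of 3 independent experiments, each run in triplicate.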

Cannabinoid receptor 1 [1] = target: T1, Cannabinoid receptor 1 (Mus musculus, UniProt P47746); experiment: Inverse agonist at mouse brain CB1R expressed in CHOK1 cell membranes assessed as inhibition of CP55940-stimulated [35S]GTP-gammaS binding measured after 60 mins by scintillation spectrometry
Cannabinoid receptor 1 [2] = target: T1, Cannabinoid receptor 1; experiment: Displacement of [3H]CP55940 from mouse brain CB1R expressed in CHOK1 cell membranes; procedure, shortened: as §1

Cannabinoid receptor 2, sequence (P47936 whole entry): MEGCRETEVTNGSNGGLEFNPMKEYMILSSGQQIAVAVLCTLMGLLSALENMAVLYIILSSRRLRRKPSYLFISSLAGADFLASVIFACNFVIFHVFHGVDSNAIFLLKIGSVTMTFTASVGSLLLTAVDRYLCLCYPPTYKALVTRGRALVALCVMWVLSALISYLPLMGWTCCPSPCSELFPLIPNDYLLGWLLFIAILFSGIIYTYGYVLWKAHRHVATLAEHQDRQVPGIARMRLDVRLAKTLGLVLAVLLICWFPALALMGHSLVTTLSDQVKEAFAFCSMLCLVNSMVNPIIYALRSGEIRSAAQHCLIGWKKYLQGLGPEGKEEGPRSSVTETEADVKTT
T1 sequence (P47746 whole entry): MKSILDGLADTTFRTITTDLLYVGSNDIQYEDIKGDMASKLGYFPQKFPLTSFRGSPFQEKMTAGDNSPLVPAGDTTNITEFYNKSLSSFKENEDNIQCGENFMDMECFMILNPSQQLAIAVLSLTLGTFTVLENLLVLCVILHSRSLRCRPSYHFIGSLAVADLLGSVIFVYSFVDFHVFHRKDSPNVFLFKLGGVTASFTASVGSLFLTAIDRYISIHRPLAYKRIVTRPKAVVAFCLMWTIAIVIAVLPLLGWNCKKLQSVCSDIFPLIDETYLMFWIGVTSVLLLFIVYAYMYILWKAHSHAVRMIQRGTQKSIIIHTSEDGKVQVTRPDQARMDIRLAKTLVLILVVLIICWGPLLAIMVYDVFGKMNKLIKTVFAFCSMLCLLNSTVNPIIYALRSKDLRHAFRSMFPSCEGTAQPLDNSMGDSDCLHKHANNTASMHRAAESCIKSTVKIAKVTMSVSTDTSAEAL

Row | Compound | Ki (Cannabinoid receptor 2) | IC50 (Cannabinoid receptor 1 [1]) | Ki (Cannabinoid receptor 1 [2])
1 | C/C(N)=N\C(=N/S(=O)(=O)c1ccc(I)cc1)N1CC(c2ccccc2)C(c2ccc(Cl)cc2)=N1 (stereo not given) | > 1000 nM | 65 nM | –
2 | CCS/C(N)=N\C(=N/S(=O)(=O)c1ccc(Cl)cc1)N1CC(c2ccccc2)C(c2ccc(Cl)cc2)=N1 (stereo not given) | > 1000 nM | 534 nM | –
3 | N/C(=N/C(=N\S(=O)(=O)c1ccc(Cl)cc1)N1CC(c2ccccc2)C(c2ccc(Cl)cc2)=N1)SCCc1ccccc1 (stereo not given) | > 1000 nM | 441 nM | –
4 | COc1cccc(/C(N)=N\C(=N/S(=O)(=O)c2ccc(Cl)cc2)N2CC(c3ccccc3)C(c3ccc(Cl)cc3)=N2)c1 (stereo not given) | 161 nM | 33 nM | –
5 | N/C(=N/C(=N\S(=O)(=O)c1ccc(Cl)cc1)N1CC(c2ccccc2)C(c2ccc(Cl)cc2)=N1)c1ccc(Br)cc1 (stereo not given) | > 1000 nM | – | –
6 | CC(C)S/C(N)=N\C(=N/S(=O)(=O)c1ccc(Cl)cc1)N1CC(c2ccccc2)C(c2ccc(Cl)cc2)=N1 (stereo not given) | > 1000 nM | 395 nM | –
7 | C/C(N)=N\C(=N/S(=O)(=O)c1ccccc1)N1CC(c2ccccc2)C(c2ccc(Cl)cc2)=N1 (stereo not given) | > 1000 nM | 2040 nM | –
8 | C/C(N)=N\C(=N/S(=O)(=O)c1ccc2ccccc2c1)N1CC(c2ccccc2)C(c2ccc(Cl)cc2)=N1 (stereo not given) | > 1000 nM | 118 nM | –
9 | CNC(=NS(=O)(=O)c1ccc(Cl)cc1)N1CC(c2ccccc2)C(c2ccc(Cl)cc2)=N1 (stereo not drawn) [RAC-IBIPINABANT] | – | 76 nM | 8.1 nM
10 | C/C(N)=N\C(=N/S(=O)(=O)c1ccc(C(C)(C)C)cc1)N1CC(c2ccccc2)C(c2ccc(Cl)cc2)=N1 (stereo not given) | > 1000 nM | 30 nM | –
11 | N/C(=N/C(=N\S(=O)(=O)c1ccc(Cl)cc1)N1CC(c2ccccc2)C(c2ccc(Cl)cc2)=N1)c1ccccc1 (stereo not given) | 1000 nM | 117 nM | –
12 | N/C(COc1ccccc1)=N/C(=N\S(=O)(=O)c1ccc(Cl)cc1)N1CC(c2ccccc2)C(c2ccc(Cl)cc2)=N1 (stereo not given) | > 1000 nM | 125 nM | –
13 | N/C(=N/C(=N\S(=O)(=O)c1ccc(Cl)cc1)N1CC(c2ccccc2)C(c2ccc(Cl)cc2)=N1)c1ccc(F)cc1 (stereo not given) | 173 nM | 116 nM | –
14 | N/C(=N/C(=N\S(=O)(=O)c1ccc(Cl)cc1)N1CC(c2ccccc2)C(c2ccc(Cl)cc2)=N1)c1ccccc1F (stereo not given) | 107 nM | 72 nM | –
15 | N/C(=N/C(=N\S(=O)(=O)c1ccc(Cl)cc1)N1CC(c2ccccc2)C(c2ccc(Cl)cc2)=N1)C1CC1 (stereo not given) | > 1000 nM | 241 nM | –
16 | N/C(=N/C(=N\S(=O)(=O)c1ccc(Cl)cc1)N1CC(c2ccccc2)C(c2ccc(Cl)cc2)=N1)C12CC3CC(CC(C3)C1)C2 (stereo not given) | > 1000 nM | 226 nM | –
17 | N/C(=N/C(=N\S(=O)(=O)c1ccc(Cl)cc1)N1CC(c2ccccc2)C(c2ccc(Cl)cc2)=N1)SCCCc1ccccc1 (stereo not given) | > 1000 nM | 2640 nM | –
18 | N/C(=N/C(=N\S(=O)(=O)c1ccc(Cl)cc1)N1CC(c2ccccc2)C(c2ccc(Cl)cc2)=N1)c1ccccn1 (stereo not given) | > 1000 nM | 33 nM | 26 nM
19 | CS/C(N)=N\C(=N/S(=O)(=O)c1ccc(C(F)(F)F)cc1)N1CC(c2ccccc2)C(c2ccc(Cl)cc2)=N1 (stereo not given) | > 1000 nM | 97 nM | 63 nM

Row | Compound | Ki (Cannabinoid receptor 2) | IC50 (Cannabinoid receptor 1 [1]) | Ki (Cannabinoid receptor 1 [2])
20 | N/C(=N/C(=N\S(=O)(=O)c1ccc(Cl)cc1)N1CC(c2ccccc2)C(c2ccc(Cl)cc2)=N1)c1ccc(Cl)cc1 (stereo not given) | 158 nM | 18 nM | 10 nM
21 | C/C(N)=N\C(=N/S(=O)(=O)c1ccc(C)cc1)N1CC(c2ccccc2)C(c2ccc(Cl)cc2)=N1 (stereo not given) | > 1000 nM | 113 nM | –
22 | N/C(=N/C(=N\S(=O)(=O)c1ccc(Cl)cc1)N1CC(c2ccccc2)C(c2ccc(Cl)cc2)=N1)c1ccncc1 (stereo not given) | > 1000 nM | 603 nM | –
23 | C/C(N)=N\C(=N/S(=O)(=O)c1ccc(OC(F)(F)F)cc1)N1CC(c2ccccc2)C(c2ccc(Cl)cc2)=N1 (stereo not given) | > 1000 nM | 76 nM | –
24 | C/C(N)=N\C(=N/S(=O)(=O)c1ccc(C(F)(F)F)cc1)N1CC(c2ccccc2)C(c2ccc(Cl)cc2)=N1 (stereo not given) | > 1000 nM | 40 nM | 5.7 nM
25 | CS/C(N)=N\C(=N/S(=O)(=O)c1ccc2ccccc2c1)N1CC(c2ccccc2)C(c2ccc(Cl)cc2)=N1 (stereo not given) | > 1000 nM | 2670 nM | 29 nM
26 | N/C(=N/C(=N\S(=O)(=O)c1ccc(Cl)cc1)N1CC(c2ccccc2)C(c2ccc(Cl)cc2)=N1)c1cccc(Br)c1 (stereo not given) | 250 nM | 292 nM | –
27 | CS/C(N)=N\C(=N/S(=O)(=O)c1ccc(I)cc1)N1CC(c2ccccc2)C(c2ccc(Cl)cc2)=N1 (stereo not given) | > 1000 nM | 65 nM | 10 nM
28 | COc1ccc(S(=O)(=O)/N=C(\N=C(/C)N)N2CC(c3ccccc3)C(c3ccc(Cl)cc3)=N2)cc1 (stereo not given) | > 1000 nM | 70 nM | –
29 | C/C(N)=N\C(=N/S(=O)(=O)c1ccc(Cl)cc1)N1CC(c2ccccc2)C(c2ccc(Cl)cc2)=N1 (stereo not given) | > 1000 nM | – | –
30 | C/C(N)=N\C(=N/S(=O)(=O)c1ccc(F)cc1)N1CC(c2ccccc2)C(c2ccc(Cl)cc2)=N1 (stereo not given) | > 1000 nM | 686 nM | –
31 | CC(C)(C)/C(N)=N\C(=N/S(=O)(=O)c1ccc(Cl)cc1)N1CC(c2ccccc2)C(c2ccc(Cl)cc2)=N1 (stereo not given) | > 1000 nM | 182 nM | –
32 | C/C(N)=N\C(=N/S(=O)(=O)c1ccc(Br)cc1)N1CC(c2ccccc2)C(c2ccc(Cl)cc2)=N1 (stereo not given) | > 1000 nM | 19 nM | –
33 | C/C(N)=N\C(=N/S(=O)(=O)c1ccc(C(C)C)cc1)N1CC(c2ccccc2)C(c2ccc(Cl)cc2)=N1 (stereo not given) | > 1000 nM | 90 nM | 10 nM
34 | CS/C(N)=N\C(=N/S(=O)(=O)c1ccc(Cl)cc1)N1CC(c2ccccc2)C(c2ccc(Cl)cc2)=N1 (stereo not given) | > 1000 nM | – | –
35 | N/C(=N/C(=N\S(=O)(=O)c1ccc(Cl)cc1)N1CC(c2ccccc2)C(c2ccc(Cl)cc2)=N1)SCc1ccccc1 (stereo not given) | > 1000 nM | 213 nM | –
36 | CC(C)/C(N)=N\C(=N/S(=O)(=O)c1ccc(Cl)cc1)N1CC(c2ccccc2)C(c2ccc(Cl)cc2)=N1 (stereo not given) | > 1000 nM | > 1000 nM | –
37 | N/C(=N/C(=N\S(=O)(=O)c1ccc(Cl)cc1)N1CC(c2ccccc2)C(c2ccc(Cl)cc2)=N1)c1cccs1 (stereo not given) | > 1000 nM | 101 nM | –
38 | N/C(=N/C(=N\S(=O)(=O)c1ccc(Cl)cc1)N1CC(c2ccccc2)C(c2ccc(Cl)cc2)=N1)c1ccc(F)cc1F (stereo not given) | 106 nM | 22 nM | –
